# Test results: publication PMC3115441 (Chemical biology & drug design, 2011)
# “Also recorded” adds a separate entry of the source. Read-outs that look alike come from different tables or passages of the source.
# What was measured:
# [1] = molecular target: Serotonin Transporter (SERT) (Homo sapiens, UniProt P31645); assay: NIMH-PDSP radioligand binding, SERT
# [2] = system: mice; assay: Acute toxicity, minimal motor impairment; type: in vivo; details: for TOX (30) N/F, animals toxic over tested / TOX (100) N/F, animals toxic over tested / TOX (300) N/F, animals toxic over tested: rotorod; for TOX (30) N/F, animals toxic over tested: 30 mg/kg
# [3] = system: Metrazol-induced clonic seizures; assay: Subcutaneous Metrazol seizure threshold test; type: in vivo, mice; details: for scMET (30) N/F, animals active over tested: 30 mg/kg; for scMET (100) N/F, animals active over tested: 100 mg/kg; for scMET (300) N/F, animals active over tested: 300 mg/kg
# [4] = molecular target: Dopamine 2 (D2) (Homo sapiens, UniProt P14416); assay: NIMH-PDSP radioligand binding, D2
# Sequence of Dopamine 2 (D2) (P14416 whole entry): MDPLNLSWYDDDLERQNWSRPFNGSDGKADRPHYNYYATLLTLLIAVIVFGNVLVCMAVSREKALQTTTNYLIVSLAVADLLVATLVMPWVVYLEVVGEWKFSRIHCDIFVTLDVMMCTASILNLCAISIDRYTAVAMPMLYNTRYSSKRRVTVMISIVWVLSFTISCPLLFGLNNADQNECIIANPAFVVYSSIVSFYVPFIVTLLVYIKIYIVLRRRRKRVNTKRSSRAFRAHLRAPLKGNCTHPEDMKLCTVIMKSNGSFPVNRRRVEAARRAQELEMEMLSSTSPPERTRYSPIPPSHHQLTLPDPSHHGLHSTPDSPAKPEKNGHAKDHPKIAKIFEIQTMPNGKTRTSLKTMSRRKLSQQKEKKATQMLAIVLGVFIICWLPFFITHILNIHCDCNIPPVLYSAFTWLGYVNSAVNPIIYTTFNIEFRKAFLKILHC
# [5] = system: PCP site of the NMDA receptor complex; assay: [3H]; type: binding, rat; details: for Ki: read-out: NMDA affinity Ki, calculated by Cheng and Prusoff equation
# In short: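 Washed rat forebrain homogenate (30 ug/mL protein) in 10 mM HEPES, pH 7.4, with 1 nM (+)-[3H]MK-801, 100 uM glutamate, 30 uM glycine and varied competitor concentrations. Nonspecific binding was set with 30 uM (+)-MK-801. Incubation ran 2 h at room temperature, then vacuum filtration onto GF/B filters, three buffer washes and scintillation counting.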
# [6] = molecular target: Sigma1 (Rattus norvegicus, UniProt Q9R0C9); assay: NIMH-PDSP radioligand binding, Sigma-1
# Sequence of Sigma1 (Q9R0C9 whole entry): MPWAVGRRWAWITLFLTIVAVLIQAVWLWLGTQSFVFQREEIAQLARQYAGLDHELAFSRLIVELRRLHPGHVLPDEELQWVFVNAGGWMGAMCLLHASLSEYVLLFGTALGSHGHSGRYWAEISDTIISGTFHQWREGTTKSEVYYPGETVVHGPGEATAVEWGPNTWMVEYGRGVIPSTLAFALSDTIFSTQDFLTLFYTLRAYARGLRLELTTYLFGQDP
# [7] = molecular target: T1, Sigma2 (Rattus norvegicus, UniProt Q5U3Y7); assay: NIMH-PDSP radioligand binding, Sigma-2
# T1 sequence (Q5U3Y7 1-176): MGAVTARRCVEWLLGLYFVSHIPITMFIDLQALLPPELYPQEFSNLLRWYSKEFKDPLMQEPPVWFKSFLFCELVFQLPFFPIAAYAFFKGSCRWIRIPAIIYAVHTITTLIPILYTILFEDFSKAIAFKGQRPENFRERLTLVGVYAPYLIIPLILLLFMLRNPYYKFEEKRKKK
# [8] = molecular target: κ- opioid receptors (KOR) (Rattus norvegicus, UniProt P34975); assay: NIMH-PDSP radioligand binding, KOR
# Sequence of κ- opioid receptors (KOR) (P34975 whole entry): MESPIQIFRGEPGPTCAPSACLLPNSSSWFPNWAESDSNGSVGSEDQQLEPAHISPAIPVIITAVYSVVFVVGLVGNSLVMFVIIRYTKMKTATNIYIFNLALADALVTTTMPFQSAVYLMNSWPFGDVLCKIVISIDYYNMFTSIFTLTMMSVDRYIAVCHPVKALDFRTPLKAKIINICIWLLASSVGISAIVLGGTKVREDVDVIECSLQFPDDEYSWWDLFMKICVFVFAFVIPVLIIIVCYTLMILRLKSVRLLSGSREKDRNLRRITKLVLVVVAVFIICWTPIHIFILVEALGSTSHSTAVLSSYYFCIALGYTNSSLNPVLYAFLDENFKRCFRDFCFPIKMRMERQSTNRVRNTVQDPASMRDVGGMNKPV
# [9] = molecular target: Serotonin 2A (5-HT2A) (Homo sapiens, UniProt P28223); assay: NIMH-PDSP radioligand binding, 5-HT2A
# Sequence of Serotonin 2A (5-HT2A) (P28223 whole entry): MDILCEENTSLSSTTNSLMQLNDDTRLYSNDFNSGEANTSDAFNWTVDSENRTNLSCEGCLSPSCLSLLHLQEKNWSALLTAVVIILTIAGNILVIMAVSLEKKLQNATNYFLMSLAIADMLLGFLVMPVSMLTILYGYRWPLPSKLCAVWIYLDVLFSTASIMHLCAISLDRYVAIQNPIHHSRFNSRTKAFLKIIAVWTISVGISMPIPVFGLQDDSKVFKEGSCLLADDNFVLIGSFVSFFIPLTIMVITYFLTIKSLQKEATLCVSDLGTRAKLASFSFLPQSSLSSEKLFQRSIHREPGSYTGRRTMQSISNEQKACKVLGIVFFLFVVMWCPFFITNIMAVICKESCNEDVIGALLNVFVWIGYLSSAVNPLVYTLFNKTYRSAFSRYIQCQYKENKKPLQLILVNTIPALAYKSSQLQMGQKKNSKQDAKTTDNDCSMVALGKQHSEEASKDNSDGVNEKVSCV
# [10] = molecular target: Norepinephrine Transporter (NET) (Homo sapiens, UniProt P23975); assay: NIMH-PDSP radioligand binding, NET
# Sequence of Norepinephrine Transporter (NET) (P23975 whole entry): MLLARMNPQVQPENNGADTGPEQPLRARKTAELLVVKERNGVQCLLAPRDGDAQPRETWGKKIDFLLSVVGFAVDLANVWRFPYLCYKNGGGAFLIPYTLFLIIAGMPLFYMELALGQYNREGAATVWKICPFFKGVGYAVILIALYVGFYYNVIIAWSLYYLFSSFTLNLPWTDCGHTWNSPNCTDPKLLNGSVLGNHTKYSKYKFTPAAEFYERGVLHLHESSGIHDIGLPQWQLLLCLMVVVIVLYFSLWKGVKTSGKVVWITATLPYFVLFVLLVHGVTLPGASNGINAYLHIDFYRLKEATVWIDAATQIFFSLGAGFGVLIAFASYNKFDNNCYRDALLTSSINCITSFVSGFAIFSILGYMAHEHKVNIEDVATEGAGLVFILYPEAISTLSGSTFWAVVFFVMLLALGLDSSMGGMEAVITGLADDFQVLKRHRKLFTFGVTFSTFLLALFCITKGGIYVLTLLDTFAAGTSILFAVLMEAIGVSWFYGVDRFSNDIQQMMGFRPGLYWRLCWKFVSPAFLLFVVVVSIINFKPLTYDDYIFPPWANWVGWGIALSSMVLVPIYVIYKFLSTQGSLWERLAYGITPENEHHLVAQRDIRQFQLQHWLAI
# [11] = molecular target: μ- opioid receptors (MOR) (Homo sapiens, UniProt P35372); assay: NIMH-PDSP radioligand binding, MOR
# Sequence of μ- opioid receptors (MOR) (P35372 whole entry): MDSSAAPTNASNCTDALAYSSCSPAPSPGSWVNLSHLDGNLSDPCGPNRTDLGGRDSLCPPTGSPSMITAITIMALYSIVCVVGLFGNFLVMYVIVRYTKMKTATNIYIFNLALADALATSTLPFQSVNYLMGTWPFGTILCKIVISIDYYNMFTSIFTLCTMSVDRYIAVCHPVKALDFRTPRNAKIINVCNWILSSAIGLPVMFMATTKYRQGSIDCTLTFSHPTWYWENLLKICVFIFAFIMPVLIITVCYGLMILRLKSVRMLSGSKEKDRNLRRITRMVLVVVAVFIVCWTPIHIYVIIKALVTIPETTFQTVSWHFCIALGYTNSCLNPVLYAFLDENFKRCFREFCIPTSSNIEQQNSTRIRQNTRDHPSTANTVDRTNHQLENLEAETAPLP
# [12] = molecular target: Dopamine 1 (D1) (Homo sapiens, UniProt P21728); assay: NIMH-PDSP radioligand binding, D1
# Sequence of Dopamine 1 (D1) (P21728 whole entry): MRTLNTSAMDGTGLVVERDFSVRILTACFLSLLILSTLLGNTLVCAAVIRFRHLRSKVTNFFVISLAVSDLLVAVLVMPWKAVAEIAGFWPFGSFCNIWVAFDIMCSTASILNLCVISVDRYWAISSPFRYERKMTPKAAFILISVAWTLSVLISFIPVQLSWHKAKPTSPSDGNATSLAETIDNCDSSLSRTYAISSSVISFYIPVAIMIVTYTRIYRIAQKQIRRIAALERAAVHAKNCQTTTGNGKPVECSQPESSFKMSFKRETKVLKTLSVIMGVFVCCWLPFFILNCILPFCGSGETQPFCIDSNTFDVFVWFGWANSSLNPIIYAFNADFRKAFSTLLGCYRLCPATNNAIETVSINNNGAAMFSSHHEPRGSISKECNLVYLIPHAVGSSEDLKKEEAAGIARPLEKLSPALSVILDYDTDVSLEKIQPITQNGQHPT
# [13] = molecular target: Dopamine Transporter (DAT) (Homo sapiens, UniProt Q01959); assay: NIMH-PDSP radioligand binding, DAT
# Sequence of Dopamine Transporter (DAT) (Q01959 whole entry): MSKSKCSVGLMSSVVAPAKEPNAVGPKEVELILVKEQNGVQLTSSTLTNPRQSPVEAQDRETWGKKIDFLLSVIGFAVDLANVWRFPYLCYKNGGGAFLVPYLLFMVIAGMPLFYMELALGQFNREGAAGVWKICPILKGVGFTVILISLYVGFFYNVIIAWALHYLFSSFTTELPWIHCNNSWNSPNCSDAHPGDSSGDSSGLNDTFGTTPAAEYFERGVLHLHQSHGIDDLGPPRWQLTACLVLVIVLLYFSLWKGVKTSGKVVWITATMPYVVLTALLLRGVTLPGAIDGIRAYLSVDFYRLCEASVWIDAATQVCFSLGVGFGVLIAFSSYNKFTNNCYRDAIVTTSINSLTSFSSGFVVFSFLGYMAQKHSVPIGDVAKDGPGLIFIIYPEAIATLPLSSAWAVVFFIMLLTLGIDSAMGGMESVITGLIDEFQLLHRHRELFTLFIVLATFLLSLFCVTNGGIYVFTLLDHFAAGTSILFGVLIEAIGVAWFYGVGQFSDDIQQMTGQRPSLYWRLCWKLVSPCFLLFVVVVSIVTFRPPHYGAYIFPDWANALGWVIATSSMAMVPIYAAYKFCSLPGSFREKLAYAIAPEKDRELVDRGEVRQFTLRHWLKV
# [14] = system: MES-induced seizures; assay: Maximal electroshock; type: in vivo, mice; details: for MES (30) N/F, animals active over tested: 30 mg/kg i.p.; for MES (100) N/F, animals active over tested: 100 mg/kg i.p.
# In short: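 Mice received test compound i.p. at 30, 100 or 300 mg/kg in 0.01 ml/g and were tested at various intervals after dosing. Corneal electrodes primed with 0.5% tetracaine HCl electrolyte delivered 60 Hz alternating current, 50 mA, for 0.2 s. An animal counted as protected when the hindlimb tonic extensor component was abolished. Results are scored as animals protected over tested.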
# Sequence of Serotonin Transporter (SERT) (P31645 whole entry): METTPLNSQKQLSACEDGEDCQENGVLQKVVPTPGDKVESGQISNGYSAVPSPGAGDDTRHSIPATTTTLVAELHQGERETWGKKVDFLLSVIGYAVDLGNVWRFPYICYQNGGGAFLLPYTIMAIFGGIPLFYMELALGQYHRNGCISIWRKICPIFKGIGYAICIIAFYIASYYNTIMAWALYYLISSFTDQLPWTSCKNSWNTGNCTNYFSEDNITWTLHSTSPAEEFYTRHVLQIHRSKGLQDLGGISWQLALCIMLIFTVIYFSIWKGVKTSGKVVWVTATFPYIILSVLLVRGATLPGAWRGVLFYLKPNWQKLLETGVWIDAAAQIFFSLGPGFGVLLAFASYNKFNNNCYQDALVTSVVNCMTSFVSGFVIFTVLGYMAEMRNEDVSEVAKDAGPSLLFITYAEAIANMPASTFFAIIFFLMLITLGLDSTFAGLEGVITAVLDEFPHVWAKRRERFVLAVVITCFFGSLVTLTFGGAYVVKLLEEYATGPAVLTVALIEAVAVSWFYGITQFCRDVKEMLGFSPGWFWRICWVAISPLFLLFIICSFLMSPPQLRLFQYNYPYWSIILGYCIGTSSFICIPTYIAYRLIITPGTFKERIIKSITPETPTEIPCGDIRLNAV
Compound,Ki [1] [µM],"TOX comments ([2]; 300 mg/kg, 0.5 h)","TOX (30) N/F, animals toxic over tested ([2]; 0.5 h)","TOX (30) N/F, animals toxic over tested ([2]; 4.0 h)","TOX (100) N/F, animals toxic over tested ([2]; 100 mg/kg, 0.5 h)","TOX (100) N/F, animals toxic over tested ([2]; 100 mg/kg, 4.0 h)","TOX (300) N/F, animals toxic over tested ([2]; 300 mg/kg, 0.5 h)","scMET (30) N/F, animals active over tested ([3]; 0.5 h)","scMET (30) N/F, animals active over tested ([3]; 4.0 h)","scMET (100) N/F, animals active over tested ([3]; 0.5 h)","scMET (100) N/F, animals active over tested ([3]; 4.0 h)","scMET (300) N/F, animals active over tested ([3]; 0.5 h)","scMET (300) N/F, animals active over tested ([3]; 4.0 h)",Ki [4] [µM],Ki [6] [µM],Ki [7] [µM],Ki [8] [µM],Ki [9] [µM],Ki [10] [µM],Ki [11] [µM],other results
"c1ccc(C2(NCCN3CCOCC3)CC3CCC2C3)cc1 (stereo not drawn) [Compound 5c, N-(2-morpholinoethyl)-2-phenylbicyclo [2.2.1] heptan-2-amine]",> 10,Death following clonic seizure; also recorded: Clonic seizures,0/4,0/2,6/8,0/4,4/4,0/1 0/1,0/1 0/1,0/1 0/1,0/1 0/1,0/1,0/0,> 10,> 10,> 10,0.988,> 10,> 10,> 10,"TOX comments ([2]; 100 mg/kg, 0.5 h): Clonic seizures; TOX comments ([2]; 300 mg/kg, 4 h): Death; TOX (300) N/F, animals toxic over tested ([2]; 300 mg/kg, 4.0 h): 1/1; affinity for NMDA (in words) [5]: did not exhibit significant affinity; Ki [12]: > 10 µM; Ki [13]: 2.57 µM; MES (30) N/F, animals active over tested ([14]; 0.5 h): 0/1 0/1; MES (30) N/F, animals active over tested ([14]; 4.0 h): 0/1 0/1; MES (100) N/F, animals active over tested ([14]; 0.5 h): 2/3; MES (100) N/F, animals active over tested ([14]; 4.0 h): 0/3; MES neuroprotective activity (in words) ([14]; mouse, in vivo): displayed MES neuroprotective activity"
"c1ccc(C2(NCCN3CCCC3)CC3CCC2C3)cc1 (stereo not drawn) [Compound 5e, 2-Phenyl-N-(2-(pyrrolidin-1-yl)ethyl) bicyclo[2.2.1]heptan-2-amine]",> 10,Diarrhea; also recorded: Unable to grasp rotorod; also recorded: Death,0/4,0/2,0/8,0/4,4/4 /,0/1 0/1,0/1 0/1,0/1 0/1,0/1 0/1,0/1,0/0,> 10,> 10,> 10,4.51,> 10,> 10,> 10,"% inhibition of 1 nM [3H] (+)-MK-801 ([5]; compound at 10 μM (10,000 nM)): greater than 90%; IC50 ([5]; rat forebrain homogenate, 1 nM (+)-[3H]MK-801): 8.48 ± 3.11 µM; Ki [5]: 5.67 µM; Ki [12]: > 10 µM; Ki [13]: 3.62 µM; MES (30) N/F, animals active over tested ([14]; 0.5 h): 0/1 0/1; MES (30) N/F, animals active over tested ([14]; 4.0 h): 0/1 0/1; MES protection (in words) ([14]; 100 mg/kg): all protective in the MES test at the dose of 100 mg/kg except for compound 5e; MES (100) N/F, animals active over tested ([14]; 0.5 h): 0/3 0/3; MES (100) N/F, animals active over tested ([14]; 4.0 h): 0/3 0/3"
(+)-MK-801 [reference compound],–,–,–,–,–,–,–,–,–,–,–,–,–,–,–,–,–,–,–,–,"Kd ([5]; read-out: Kd for (+)-MK-801 binding, saturation conditions, homologous binding assay): 0.00175 µM; Ki ([5]; reference): 0.00136 µM"
